Results: article PMC2212161 (The Journal of Experimental Medicine, 1998)
Read-outs that look alike come from different tables or passages of the source.

Experiments:
[1] = tested on: Fas-stimulated Jurkat cells; assay: Shrinkage of cytoplasm / cell size; format: cell-based, human; conditions: for Shrinkage of cytoplasm / decrease in cell size (FSC): Figs. 3 B and 7 B; for Fas-induced shrinkage of cells: phase contrast microscopy, Fig. 8
Outline: (§1)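 Jurkat cells were preincubated 1 h at 37°C with inhibitor or 1% DMSO, then stimulated with anti-Fas mAb for 4 h. Cell size was read as forward scatter in flow cytometry, from PhiPhiLux-loaded or PI-stained cells. Reference was the lower FSC border of normally growing cells. Cell shape and apoptotic bodies were viewed by phase contrast microscopy.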

[2] = tested on: active caspases in Jurkat cytoplasmic extracts; format: biochemical, human; conditions: inhibitor 10 μM; Fig. 2 A
[3] = tested on: Fas-stimulated Jurkat cells; assay: Flow cytometric analysis of DNA fragmentation; format: cell-based, human; conditions: anti-Fas mAb 4 h, Fig. 7 B
Outline: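 Jurkat cells were pretreated with inhibitor, then given anti-Fas mAb for 4 h. Cells (10⁶) were fixed in 70% ethanol for 2 h on ice, washed in PBS, and treated with 10 μg/ml RNase A for 30 min at 37°C. They were stained with 50 μg/ml propidium iodide for 30 min on ice in the dark, and PI (log scale) was recorded against forward scatter by flow cytometry.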

[4] = tested on: Fas-stimulated Jurkat cells; assay: PS externalization; format: cell-based, human; conditions: Fas stimulation 4 h, Fig. 9 B; for PS externalization (increase in annexin V binding): inhibitor 100 μM pretreated 1 h
Outline: (§2)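 Jurkat cells (5 × 10⁵) were pretreated 1 h with inhibitor, then stimulated with anti-Fas for 4 h. Cells were mesh-filtered and analysed at once by flow cytometry.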

[5] = tested on: F17/caspase-3-p17; format: cell-based, human
[6] = tested on: Fas-stimulated Jurkat cells; assay: Mitochondrial PT; format: cell-based, human; conditions: Fas stimulation 4 h, Fig. 9 B
Outline: as §2

[7] = tested on: NuMA; assay: Immunoblotting for NuMA cleavage in Fas-stimulated Jurkat cells; format: cell-based, human; conditions: Fig. 5 B
Outline: (§3)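 Jurkat cells were preincubated with inhibitor, then Fas-stimulated. Whole-cell extracts were made by boiling pellets 3 min in SDS sample buffer (50 mM Tris-HCl pH 6.8, 15% sucrose, 3% SDS). Gels were 5% SDS-PAGE for NuMA (rabbit polyclonal r240-C) and 10% for PARP (mAb C-2-10) and PAK2 (rabbit anti-ste20-subdomain VI). Proteins were blotted to nitrocellulose and cleavage fragments immunodetected.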

[8] = tested on: F22/caspase-7; format: cell-based, human
[9] = tested on: PAK2; assay: Immunoblotting for PAK2 cleavage in Fas-stimulated Jurkat cells; format: cell-based, human; conditions: Fig. 5 D
Outline: as §3

[10] = tested on: F19/caspase-6; assay: Cell-free caspase activation in Jurkat extracts triggered by caspase-8: F19; format: biochemical, human
[11] = tested on: F19/caspase-6; conditions: cited from earlier work
[12] = tested on: F22/caspase-7; assay: Cell-free caspase activation in Jurkat extracts triggered by caspase-8: F22; format: biochemical, human
[13] = tested on: F20/caspase-3-p20; conditions: cited from earlier work
[14] = tested on: F19/caspase-6; format: cell-based, human; conditions: inhibitor 10–100 μM preincubated before Fas receptor cross-linking; Fig. 2 C
[15] = tested on: PARP; assay: Immunoblotting for PARP cleavage in Fas-stimulated Jurkat cells; format: cell-based, human; conditions: Fig. 5 C
Outline: as §3

[16] = tested on: Caspase-8; assay: Sensitivity of caspase-8 to DMQD-CHO; format: biochemical; conditions: data not shown
[17] = tested on: F17/caspase-3-p17; assay: Cell-free caspase activation in Jurkat extracts triggered by caspase-8: F17; format: biochemical, human
[18] = tested on: F20/caspase-3-p20; format: cell-based, human
[19] = tested on: Fas-stimulated Jurkat cells; assay: Apoptotic body formation; format: cell-based, human; conditions: for Appearance of the cell population with the lowest FSC: flow cytometry; for Apoptotic body formation: phase contrast microscopy, Fig. 8
Outline: as §1

[20] = tested on: Fas-stimulated Jurkat cells; assay: Nuclear morphological changes; format: cell-based, human; conditions: inhibitor 100 μM preincubated 1 h 37°C; anti-Fas mAb 4 h; DAPI; Fig. 6
Outline: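 Jurkat cells were preincubated 1 h at 37°C with inhibitor (1, 10 or 100 μM) or 1% DMSO, then stimulated with anti-Fas mAb for 4 h; unstimulated cells were kept 4 h as control. Cells were fixed with 1% glutaraldehyde, stained with 2 μg/ml DAPI, and scored microscopically for chromatin condensation, nuclear shrinkage and fragmentation.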

[21] = tested on: caspase activity in Fas-stimulated Jurkat cells; assay: Flow cytometric analysis of intracellular caspase activity with PhiPhiLux-G2D2; format: cell-based, human; conditions: inhibitor 100 μM alone without Fas stimulation; data not shown
[22] = tested on: NuMA; conditions: Fas-stimulated Jurkat cells; cited from earlier work
[23] = tested on: active caspases in Fas-stimulated Jurkat cells; format: cell-based, human; conditions: inhibitor 100 μM, preincubated 1 h; anti-Fas mAb 4 h; Fig. 1 A
[24] = tested on: pro–caspase-7; assay: Processing of pro–caspase-7 in Fas-stimulated Jurkat cells; format: cell-based, human; conditions: inhibitor 100 μM; same blot reprobed with anti–caspase-7 Ab; Fig. 1 B
Outline: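 The affinity-labeling blot from Jurkat cells (inhibitor preincubation 1 h, anti-Fas CH-11 100 ng/ml, 4 h, serum-free RPMI-1640) was reprobed with anti-caspase-7 antibody to follow pro-caspase-7 processing.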

[25] = tested on: F20/caspase-3-p20; assay: Cell-free caspase activation in Jurkat extracts triggered by caspase-8: F20; format: biochemical, human; conditions: inhibitor 10 nM added before caspase-8; data not shown
[26] = tested on: KB epidermal carcinoma cells; conditions: inhibitor 50 μM; cited from earlier work
[27] = inhibitor 100 μM, flow cytometry
[28] = inhibitor 10–100 μM preincubated before Fas receptor cross-linking, Fig. 2 C
[29] = inhibitor 100 μM pretreated 1 h
[30] = inhibitor 10 μM, preincubated 1 h, anti-Fas mAb 4 h, Fig. 1 A
[31] = inhibitor 10 nM added before caspase-8, data not shown

Ac-DMQD-aldehyde [DMQD-CHO]
Shrinkage of cytoplasm / decrease in cell size (FSC) [1, 27]: proceeded to a significant degree | Fas-induced shrinkage of cells ([1]; inhibitor 100 μM): Neither 100 μM DMQD-CHO (Fig. 8 h) nor 10 μM VEID-CHO (Fig. 8 d) affected | Caspase labeling (all) [2]: loss of all labeling | DNA fragmentation ([3]; inhibitor 100 μM): completely inhibited | PS externalization (increase in annexin V binding) [4]: suppressed | Labeling of F17/caspase-3-p17 [5, 28]: suppressed | Mitochondrial PT [6, 29]: not affected | Generation of the 160-kD NuMA fragment ([7]; inhibitor 100 μM): blocked | Generation of the 180-kD NuMA fragment ([7]; inhibitor 100 μM): blocked | Activation of caspase-7 (time course) ([8]; inhibitor 100 μM preincubated 1 h, Fig. 2 D): uninterrupted | Labeling of F22 ([8]; inhibitor up to 100 μM, Fig. 2 C): persisted | Cleavage of PAK2 ([9]; inhibitor 100 μM): suppressed | Concentration preventing appearance of F19/caspase-6 ([10]; preincubation before addition of caspase-8, Fig. 2 A): 1 to 2 µM | Concentration required to block activity of caspase-6 relative to caspase-7 ([11]; higher for caspase-6): ~10 fold | Activity of F19/caspase-6 ([11]; inhibitor even at 100 μM): insensitive | Labeling of F22/caspase-7 ([12]; inhibitor up to 5 μM, Fig. 2 A): unhindered | Concentrations previously shown to block the activity of F20/caspase-3-p20 [13]: 1 to 2 µM | Appearance of F19/caspase-6 [14]: blocked | PARP cleavage ([15]; inhibitor 100 μM): only weakly inhibited | Sensitivity of caspase-8 [16]: relatively insensitive | Labeling of F17/caspase-3-p17 ([17]; inhibitor 1–2 μM, Jurkat extract preincubated, caspase-8, 4 h 37°C, Fig. 2 A): suppressed | Labeling of F20/caspase-3-p20 [18, 28]: suppressed | Appearance of the cell population with the lowest FSC ([19]; inhibitor 100 μM, Figs. 3 B and 7 B): suppressed | Apoptotic body formation ([19]; inhibitor 100 μM): formed no apoptotic bodies | Nuclear morphological changes [20]: completely blocked | Increase in PhiPhiLux-G2D2 fluorescence or cell shrinkage [21]: did not induce

DEVD-CHO
NuMA cleavage [22]: blocked

acetyl-Val-Ileu-Asp-aldehyde [VEID-CHO]
Cell size (FSC) ([1]; inhibitor 10 μM, flow cytometry, Fig. 7 B): had no effect | Fas-induced shrinkage of cells ([1]; inhibitor 10 μM): Neither 100 μM DMQD-CHO (Fig. 8 h) nor 10 μM VEID-CHO (Fig. 8 d) affected | Shrinkage of cytoplasm / decrease in cell size (FSC) [1, 27]: markedly suppressed | Fas-induced shrinkage of cells ([1]; inhibitor 100 μM): completely blocked | DNA fragmentation ([3]; inhibitor 100 μM): suppresses both | DNA fragmentation ([3]; inhibitor up to 10 μM): did not prevent | PS externalization ([4]; inhibitor 10 μM pretreated 1 h): Neither PT nor PS externalization were affected | PS externalization (increase in annexin V binding) [4]: markedly inhibited | Labeling of F17/caspase-3-p17 [5, 30]: Suppression | Mitochondrial PT ([6]; inhibitor 10 μM pretreated 1 h): Neither PT nor PS externalization were affected | Mitochondrial PT [6, 29]: markedly inhibited | Proteolysis yielding the 180-kD NuMA fragments ([7]; inhibitor 1 μM): not affected | 180-kD NuMA fragment ([7]; inhibitor 10 μM): moderate decrease | Production of the 160-kD NuMA fragment ([7]; inhibitor 1–10 μM): suppressed | Labeling of F22/caspase-7 [8, 30]: unaffected | Cleavage of PAK2 ([9]; inhibitor up to 10 μM): failed to affect | Activity of caspase-6 in cell-free activation [10, 31]: selectively blocked | Caspase labeling (all) [23]: loss of all caspase labeling | Activation of caspase-7 in cell-free activation [12, 31]: minimal effects | Processing of pro–caspase-7 [24]: blocked | PARP cleavage ([15]; inhibitor 1 μM): did not affect | PARP cleavage ([15]; inhibitor 10 μM): Partial blockade | PARP cleavage ([15]; inhibitor 100 μM): markedly suppressed | Activation of caspase-3-p17 in cell-free activation [17, 31]: minimal effects | Labeling of F20/caspase-3-p20 [18, 30]: unaffected | Appearance of the cell population with the lowest FSC ([19]; inhibitor 10 μM, Fig. 7 B): had no effect | Apoptotic body formation ([19]; inhibitor up to 10 μM): did not prevent | Activation of caspase-3-p20 in cell-free activation [25]: minimal effects

benzyloxycarbonyl-Asp-Glu-Val-Asp(OMe)-fluoromethylketone [zDEVD-FK]
Fas-induced chromatin condensation and apoptotic body formation [26]: abolished

benzyloxycarbonyl-Val-Ala-Asp(OMe)-fluoromethylketone [zVAD-fmk]
NuMA cleavage [22]: blocked
